Screening results from PubChem.
Rin1-Abl PPI inh: human Rin1-Abl interaction inhibition | P00519+Q13671 | TR-FRET Rin1/Abl binding, biochemical | inhibition, % at 7.35 µM | actives 0.4% (n = 360,000); in the data active = inhibition above about 5%, passing the limit was not always enough
PG9 binder: small molecules binding HIV-1 gp120 antibody PG9; TR-FRET gp120-PG9 antibody binding; actives 0.43% (n = 360,000); inhibition, % at 6.7 µM; AID 624416; in the data active = inhibition above about 8.5%
NR1D1 modulator: modulates human Rev-erb alpha binding to DNA; P20393; Rev-erbα–FITC-DNA binding, fluorescence polarization, 90 min; activity, % at 10 µM; actives 0.79% (n = 370,000); AID 1259318;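 active = activity above about 14%, limit read from the data; passing the limit was not always enough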;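 also: 0% = DMSO wells with 35 nM protein and 100% = DMSO wells with 750 nM protein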
TbMetRS inhib: Trypanosoma brucei MetRS inhibition | purified T. brucei MetRS, ATP depletion, Kinase-Glo luminescence | inhibition, % at 11.9 µM | actives 0.4% (n = 360,000);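 active = inhibition above a per-plate cutoff of the control wells' mean inhibition plus 3 SD, cut at about 5.5% in these data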;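 also: 0% = DMSO wells median and 100% = median of wells with control inhibitor compound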
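Assay system: T. brucei methionyl-tRNA synthetase, purified | Medium: HEPES buffer with MgCl2, KCl, DTT, spermine, BSA, pyrophosphatase | Compound: 11.9 µM single point | Incubation: 15 min enzyme-compound preincubation, 2 h reaction, 10 min detection, 25 °C | Measured by: Kinase-Glo luciferase luminescence reporting remaining unconsumed ATP | Measure: % inhibition normalized to control-well medians | Replication: Singlicate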
Rin1 Abl conf: confirmation of inhibitors of human Rin1-Abl interaction; shares compounds with Rin1-Abl PPI inh; actives 49% (n = 1,300); inhibition, % at 7.35 µM; TR-FRET Rin1-Abl binding, purified proteins
GFP quencher: quenches GFP fluorescence, counter-screen for Rin1-Abl inhibitors; actives 8.5% (n = 1,300); inhibition, % at 6.75 µM; inhibitors/quenchers counterscreen; shares compounds with Rin1-Abl PPI inh;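 also: ABL1-eGFP fusion protein alone without its partner RIN1-SBP; 0% = protein with vehicle and 100% = wells lacking protein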
GFP quench DR: counter-screen for Rin1-Abl inhibitors: GFP quenchers, dose response; shares compounds with Rin1-Abl PPI inh; GFP fluorescence interference/quenching counterscreen; IC50, µM; 230 tested, under 10 active; AID 602182; call rule not given here;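 also: ABL1-eGFP fusion protein alone without its RIN1 binding partner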
* marks the source's active call; other numbers are inactive results; · = no result shown; ! = not confirmed by another sample. A selection: hits, their analogues and other compounds. The true share with any hit is near 1.8%. Rule as the data show it, unless noted: active = inhibition above about 6.5%; inactive = the rest.

SMILES	Rin1-Abl PPI inh	PG9 binder	NR1D1 modulator	TbMetRS inhib	Rin1 Abl conf	GFP quencher	others
CCCc1ncc(CN2CCC(C(=O)Nc3cccc(-c4cscn4)c3)CC2)cn1	36*	1	2	-1	19*	0	GFP quench DR=>68
COc1ccc(C(=O)N(C)c2ccccc2C(=O)NCCc2ccccc2)cc1	-3	0	-5	0	·	·
CC1CCN(C(=O)c2[nH]cnc2C(=O)NC2CCN(C(=O)OC(C)(C)C)CC2)CC1	10*	-1	-1	-1	4	-1
Cc1cc2c(c(=O)n1CCc1ccccc1)C(c1ccco1)C(C#N)=C(N)O2 (configuration not stated)	2	0	-4	0	·	·
O=c1cc(CO)oc(CN2CCCC2)c1O	27*	-2	-2	0	3	0
COC(=O)[C@]12C[C@H](CC(=O)NCc3ccc(OC)c(OC)c3)C(=O)N(Cc3ccco3)C1=C[C@H](C1CCCC1)O[C@@H]2C	·	·	-4	·	·	·
CNCc1ccccc1Sc1ccc(O)c(O)c1	12*	6	4	-1	6.4*	0
Oc1ccc(C2CNCCc3c2cc(O)c(O)c3Cl)cc1 (configuration not stated)	18*!	0	-3	0	30*	8.4*
O=C(C1CCCN(S(=O)(=O)c2cccc3ccccc23)C1)N1CCN(Cc2ccccc2)CC1 (configuration not stated)	·	·	2	·	·	·
Cc1ncc(C[n+]2csc(C)c2C)c(N)n1	9.7*	-1	0	-2	-1	-3
COc1ccc(C)cc1N=Nc1ccc(O)c2ncccc12	9.0*	-5	13	-1	11*	7.0*
C1=CC2(C=C1)OC21CCC2(C=CC3(C2)OC3C2CCCCC2)CC1 (configuration not stated)	-1	-1	-2	0	·	·
COc1ccc(/C=N/Nc2cc(C)nc(-n3nc(C)cc3C)n2)cc1	1	0	-2	-1	·	·
Cn1c(=O)oc2cc(S(=O)(=O)N3CCCC(C(=O)Nc4nccs4)C3)ccc21 (configuration not stated)	11*	-2	0	0	1	-1
CS(=O)(=O)N(CC(=O)Nc1ccc(S(=O)(=O)N2CCOCC2)cc1)c1ccccc1Br	9.4*	-2	0	0	-3	2
CC1=NN(c2ccccc2)C(=O)/C1=C\c1ccc(Oc2ccc([N+](=O)[O-])cc2[N+](=O)[O-])cc1	7.4*	-2	3	1	1	0
COc1cccc(C2/C(=C(/O)c3ccc4c(c3)CC(C)O4)C(=O)C(=O)N2CCCn2ccnc2)c1 (configuration not stated)	-2	3	-2	-1	·	·
CN(C)c1ncnc2c1ncn2[C@H]1CN(Cc2ccc(Cl)cc2)C[C@@H](CO)O1	6.9*	1	1	0	3	-3
CCCCOCCCNC(=O)C[C@@H]1C(=O)N2CCCC3=C2[C@@]1(C(=O)OCC)CCC3	·	·	-1	·	·	·
COCCc1ncc(CN2CCC(C(=O)Nc3cccc(-c4cscn4)c3)CC2)cn1	13*	2	2	0	7.2*	-1
CCOc1ccc(S(=O)(=O)N2CCN(C)CC2)c(C)c1C	5.8*	1	-4	-2	0	-1
C=CCN=c1scc(-c2ccco2)n1/N=C/c1ccc(O)c(O)c1O	11*	-2	-19	0	6	7.3*
COCC#Cc1ccc(CC[C@H]2O[C@H]3CC[C@@H](CO)O[C@H]3C[C@H]2n2cc(C(C)(C)O)nn2)cc1	·	·	0	·	·	·
Cc1ccccc1C(=O)N1CCC(C(=O)Nc2ccc(S(=O)(=O)N3CCCCC3)cc2)CC1	12*	-2	0	-1	7.8*	-1
COc1ccccc1/C=C1/C(=O)N(c2ccccc2)N=C1C	13*	-1	3	-1	1	-1
SMILES	Rin1-Abl PPI inh	PG9 binder	NR1D1 modulator	TbMetRS inhib	Rin1 Abl conf	GFP quencher	others
O=[N+]([O-])c1ccc(OCC2CC(c3ccccc3)=NO2)cc1 (configuration not stated)	-4	-1	1	0	·	·
COCCNS(=O)(=O)c1ccc(C)c(C)c1C	3	1	-2	0	·	·
CCN(C(=O)CSc1nnc(-c2ccccc2Br)o1)C1CCS(=O)(=O)C1 (configuration not stated)	1	-2	-6	-1	·	·
O=S1(=O)c2ccc(Br)cc2OC[C@H](Cc2ccccc2)N1Cc1cn(CCC2OCCO2)nn1	·	·	0	·	·	·
O=C(c1ccc(-c2ccc([N+](=O)[O-])cc2)o1)N1CCN(S(=O)(=O)c2cccs2)CC1	-1	0	-7	0	·	·
COc1cc(OC)c(C(=O)OCC(=O)c2ccc3c(c2)NC(=O)CO3)cc1OC	-3	1	-4	0	·	·
COc1ccc(C(=O)NCC2(N3CCCCC3)CCCCC2)cc1S(=O)(=O)N(C)C	1	-1	-2	0	·	·
CCCCOC(=O)C1=C(C)NC2(O)c3ccccc3C(=O)C12O (configuration not stated)	7.8*	1	2	1	1	-2
C[C@@H]1O[C@@H](O[C@H]2[C@H](O)[C@@H](O)[C@H](Oc3c(-c4ccc(O)c(O)c4)oc4cc(O)cc(O)c4c3=O)O[C@@H]2CO)[C@H](O)[C@H](O)[C@H]1O	11*	-5	4	0	11*	3
C[C@]12C=CC(=O)C=C1CCC1C3C[C@@H](O)[C@](O)(C(=O)CO)[C@@]3(C)C[C@H](O)[C@@]12F (some centres not stated)	·	·	0	·	·	·
Cc1nc(NC(=O)c2ccccc2)sc1Cc1ccc2c(c1)OCO2	2	-2	3	0	·	·
CCOc1ccc2nc(N(CCN(C)C)C(=O)c3cc4ccccc4cc3OC)sc2c1	17*	·	·	-1	17*	-2	GFP quench DR=>68
O=C1CC(c2cccc(Cl)c2)Cc2nc(N3CCOCC3)ncc21 (configuration not stated)	-2	-1	-1	-1	·	·
Cc1ccc(NC(=O)CSc2nnc(-c3cccnc3)n2-c2ccc(C)cc2)cc1	11*	1	-3	-1	11*	-1
CC(=O)c1cccc(-c2ccnc3c2CC(C(=O)NCc2ccc(N4CCN(C)CC4)cc2)O3)c1 (configuration not stated)	25*	0	9	0	18*	-1	GFP quench DR=>68
CCCS(=O)(=O)NC(=O)C1(C)CCCN(C(=O)c2ccc(F)c(Cl)c2)C1 (configuration not stated)	17*	1	-2	0	-2	-2
Cc1ccccc1C(=O)Nc1ccc(C(=O)N2CCC[C@@H](O)c3cc(Cl)ccc32)c(C)c1	·	·	-3	·	·	·
